Source: ChEMBL document CHEMBL2150886, “Synthesis of [3β-acetoxy-urs-12-en-28-oyl]-1-monoglyceride and investigation on its anti tumor effects against BGC-823” (Bioorg Med Chem, 2011)

What was measured:
Mus musculus [1] = experiment: Toxicity in human BGC823 cells xenografted nude mouse assessed as body weight changes at 8 mg/kg, iv treated 4 times on day 1, 4, 7 and 10 post tumor implant (reference value: 20.54 +/- 1.45 grams); format: organism-based, BGC-823; design: dose 8 mg/kg, route intravenous; conditions: in vivo
Mus musculus [2] = experiment: Toxicity in human BGC823 cells xenografted nude mouse assessed as body weight changes at 8 mg/kg, iv treated 5 times on day 1, 4, 7, 10 and day 13 post tumor implant (reference value: 20.21 +/- 1.83 grams); format: organism-based, BGC-823; design: dose 8 mg/kg, route intravenous; conditions: in vivo
Mus musculus [3] = experiment: Toxicity in human BGC823 cells xenografted nude mouse assessed as body weight changes at 8 mg/kg, iv treated […] on day 1, 4, 7, 10, 13 and day 16 post tumor implant (reference value: 20.12 +/- 1.52 grams); format: organism-based, BGC-823; design: dose 8 mg/kg, route intravenous; conditions: in vivo
HT-29 = experiment: Cytotoxicity against human HT-29 cells incubated for 48 hrs by MTT assay; format: functional, cell-based; conditions: HT-29, 48 h
In short: (§1)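 Cells were grown in RPMI-1640 with 10% heat-inactivated FCS at 37 °C under 5% CO₂, seeded at 5 × 10³ per well and left 24 h. Compounds in DMSO were diluted in medium to 0.5% final DMSO; controls received 0.5% DMSO. Exposure was 24–72 h, followed by MTT for 4 h, formazan dissolved in DMSO, and A570. Six wells per sample; IC₅₀ taken at 50% inhibition; ≥3 repeats.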

BGC-823 [4] = experiment: Cytotoxicity against human BGC823 cells by MTT assay; format: functional, cell-based; in short: as §1
[5] = Cytotoxicity against human GES-1 cells incubated for 48 hrs by MTT assay; format: cell-based; conditions: GES1, 48 h; in short: as §1
BGC-823 [6] = experiment: Antitumor activity against human BGC823 cells xenografted in nude mouse assessed as reduction in tumor volume at 8 mg/kg, iv dosed 5 times; format: functional; design: scale not given: the % may be the effect or the level left
In short: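 Male nude mice (5 weeks, 18–22 g) inoculated subcutaneously with 1 × 10⁷ BGC-823 cells. At about 200 mm³ tumours, animals were randomised into four groups of eight. Each received 0.2 mL iv by tail vein; controls got 0.9% saline. Tumour volume was measured daily as 0.5 × length × width²; tumours were weighed at the end. Values are mean ± SD, n = 8.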

Mus musculus [7] = experiment: Toxicity in human BGC823 cells xenografted nude mouse assessed as body weight changes at 8 mg/kg, iv treated on day 1 post tumor implant (reference value: 19.69 +/- 1.21 grams); format: organism-based, BGC-823; design: dose 8 mg/kg, route intravenous; conditions: in vivo
Mus musculus [8] = experiment: Toxicity in human BGC823 cells xenografted nude mouse assessed as body weight changes at 8 mg/kg, iv treated 2 times on day 1 and day 4 post tumor implant (reference value: 20.58 +/- 1.35 grams); format: organism-based, BGC-823; design: dose 8 mg/kg, route intravenous; conditions: in vivo
Mus musculus [9] = experiment: Toxicity in human BGC823 cells xenografted nude mouse assessed as body weight changes at 8 mg/kg, iv treated 3 times on day 1, day 4 and day 7 post tumor implant (reference value: 20.79 +/- 1.29 grams); format: organism-based, BGC-823; design: dose 8 mg/kg, route intravenous; conditions: in vivo
HepG2 = experiment: Cytotoxicity against human HepG2 cells incubated for 48 hrs by MTT assay; format: functional, cell-based; conditions: HepG2, 48 h; in short: as §1

SMILES	Activity (Mus musculus [1]) [g]	Activity (Mus musculus [2]) [g]	Activity (Mus musculus [3]) [g]	IC50 (HT-29) [µM]	IC50 (BGC-823 [4]) [µM]	IC50 [5] [µM]	Activity (BGC-823 [6]) [%]	Activity (Mus musculus [7]) [g]	Activity (Mus musculus [8]) [g]	Activity (Mus musculus [9]) [g]	IC50 (HepG2) [µM]
CC(=O)O[C@H]1C(=O)[C@@]2(C)[C@H]([C@H](OC(=O)c3ccccc3)[C@]3(O)C[C@H](OC(=O)[C@H](O)[C@@H](NC(=O)c4ccccc4)c4ccccc4)C(C)=C1C3(C)C)[C@]1(OC(C)=O)CO[C@@H]1C[C@@H]2O [PACLITAXEL]	20.13	20.17	20.25	< 10	33.1	106	15.2	18.76	19.72	19.7	–
C[C@H]1[C@H](C)CC[C@]2(C(=O)OCC(O)CO)CC[C@]3(C)C(=CC[C@@H]4[C@@]5(C)CC[C@H](O)C(C)(C)[C@@H]5CC[C@]43C)[C@H]12 (some centres undefined)	–	–	–	–	20.5	154	–	–	–	–	44.2
CC(=O)O[C@H]1CC[C@]2(C)[C@H]3CC=C4[C@@H]5[C@@H](C)[C@H](C)CC[C@]5(C(=O)O)CC[C@@]4(C)[C@]3(C)CC[C@H]2C1(C)C [O-ACETYLURSOLIC ACID]	–	–	–	23.9	19.4	92.9	–	–	–	–	37.7
CC(=O)O[C@H]1CC[C@]2(C)[C@H]3CC=C4[C@@H]5[C@@H](C)[C@H](C)CC[C@]5(C(=O)OCCO)CC[C@@]4(C)[C@]3(C)CC[C@H]2C1(C)C	–	–	–	23.6	17.2	137	–	–	–	–	29.8
C[C@H]1[C@H](C)CC[C@]2(C(=O)O)CC[C@]3(C)C(=CC[C@@H]4[C@@]5(C)CC[C@H](O)C(C)(C)[C@@H]5CC[C@]43C)[C@H]12 [URSOLIC ACID]	–	–	–	26.3	23	93.8	–	–	–	–	–
